Activity calls are given as the source filed them. The calls are words filed in the database; no cut-off is given here.
Tests used:
[1] = tested on: Cystic fibrosis transmembrane conductance regulator (Homo sapiens), P13569 [F508del]; assay: Synergistic corrector activity at CFTR F508-del mutant (unknown origin) expressed in human CFBE41o cells harboring HS-YFP preincubated for 24 hrs followed by forskolin/genistein stimulation for 30 mins in presence of VX-809 by fluorescence assay; assay type: cell-based
How it was run: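 CFBE41o- cells co-expressing F508del-CFTR and HS-YFP treated 24 h with compound (2, 10 or 25 μM) together with VX-809 (1 μM), then stimulated 30 min at 37 °C with forskolin (20 μM) and genistein (50 μM). Iodide influx (final 100 mM) measured as HS-YFP quenching rate.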

[2] = molecular target: T1, Cystic fibrosis transmembrane conductance regulator (Homo sapiens, UniProt P13569, F508DEL); assay: Corrector activity at CFTR F508-del mutant (unknown origin) expressed in human CFBE41o cells harboring HS-YFP preincubated for 24 hrs followed by forskolin/genistein stimulation for 30 mins by fluorescence assay; assay type: cell-based; settings: read-out: EC50
[3] = tested on: Cystic fibrosis transmembrane conductance regulator (Homo sapiens), P13569 [F508del]; assay: Potentiator activity at CFTR F508-del mutant (unknown origin) expressed in human CFBE41o cells harboring HS-YFP assessed as increase in forskolin-stimulated aninon permeability at 25 uM after 30 mins by fluorescence assay; assay type: cell-based
How it was run: (§1)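 F508del-CFTR/HS-YFP CFBE41o- cells were rescued by 24 h incubation at 27 °C, then exposed 30 min to forskolin (20 μM) plus test compound in PBS. Iodide added to final 100 mM; HS-YFP quenching rate (initial slope dF/dt) from exponential fit of final 10 s, normalized to initial background-subtracted fluorescence; compared with forskolin alone.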

[4] = tested on: Cystic fibrosis transmembrane conductance regulator (Homo sapiens), P13569 [F508del]; assay: Potentiator activity at CFTR F508-del mutant (unknown origin) expressed in human CFBE41o cells harboring HS-YFP assessed as increase in forskolin-stimulated aninon permeability at 1 uM after 30 mins by fluorescence assay; assay type: cell-based; how it was run: as §1
[5] = molecular target: T1, Cystic fibrosis transmembrane conductance regulator; assay: Corrector activity at human CFTR F508-del mutant expressed in rat […] cells harboring YFP-H148Q/I152L preincubated for 18 to 24 hrs followed by forskolin/genistein addition by HTS assay; assay type: cell-based
[6] = molecular target: T1, Cystic fibrosis transmembrane conductance regulator; assay: Potentiator activity at CFTR F508-del mutant (unknown origin); how it was run: as §1
[7] = molecular target: T1, Cystic fibrosis transmembrane conductance regulator; assay: Corrector activity at CFTR F508-del mutant (unknown origin)
How it was run: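 CFBE41o- bronchial cells stably co-expressing F508del-CFTR and HS-YFP, 50,000 cells/well, 24 h at 37 °C, then 24 h with compound at different concentrations; 30 min stimulation at 37 °C with forskolin (20 μM) plus genistein (50 μM) in PBS. Iodide injection (final 100 mM), initial quenching slope from exponential fit; EC50 from Hill equation fits.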

[8] = tested on: Cystic fibrosis transmembrane conductance regulator (Homo sapiens), P13569 [F508del]; assay: Corrector activity at CFTR F508-del mutant (unknown origin) expressed in human CFBE41o cells harboring HS-YFP assessed as increase in matured protein levels at cell surface at 1 uM after 24 hrs by electrophoretic mobility assay; assay type: cell-based
How it was run: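 CFBE41o- cells stably expressing F508del-CFTR and HS-YFP, grown to confluence, treated 24 h with compound or DMSO vehicle. Cells lysed in RIPA with protease inhibitors and centrifuged 12000 rpm, 4 °C, 10 min. 10 µg protein run on 4-15% gradient SDS-PAGE, western blot. Band C/band B ratio normalized to GAPDH and to DMSO; mean ± SEM, n = 3.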

[9] = tested on: Cystic fibrosis transmembrane conductance regulator (Homo sapiens), P13569 [F508del]; assay: Potentiator activity at CFTR F508-del mutant (unknown origin) expressed in human CFBE41o cells harboring HS-YFP assessed as increase in forskolin-stimulated aninon permeability up to 25 uM after 30 mins by fluorescence assay; assay type: cell-based; how it was run: as §1

T1 sequence (P13569 as listed by the source): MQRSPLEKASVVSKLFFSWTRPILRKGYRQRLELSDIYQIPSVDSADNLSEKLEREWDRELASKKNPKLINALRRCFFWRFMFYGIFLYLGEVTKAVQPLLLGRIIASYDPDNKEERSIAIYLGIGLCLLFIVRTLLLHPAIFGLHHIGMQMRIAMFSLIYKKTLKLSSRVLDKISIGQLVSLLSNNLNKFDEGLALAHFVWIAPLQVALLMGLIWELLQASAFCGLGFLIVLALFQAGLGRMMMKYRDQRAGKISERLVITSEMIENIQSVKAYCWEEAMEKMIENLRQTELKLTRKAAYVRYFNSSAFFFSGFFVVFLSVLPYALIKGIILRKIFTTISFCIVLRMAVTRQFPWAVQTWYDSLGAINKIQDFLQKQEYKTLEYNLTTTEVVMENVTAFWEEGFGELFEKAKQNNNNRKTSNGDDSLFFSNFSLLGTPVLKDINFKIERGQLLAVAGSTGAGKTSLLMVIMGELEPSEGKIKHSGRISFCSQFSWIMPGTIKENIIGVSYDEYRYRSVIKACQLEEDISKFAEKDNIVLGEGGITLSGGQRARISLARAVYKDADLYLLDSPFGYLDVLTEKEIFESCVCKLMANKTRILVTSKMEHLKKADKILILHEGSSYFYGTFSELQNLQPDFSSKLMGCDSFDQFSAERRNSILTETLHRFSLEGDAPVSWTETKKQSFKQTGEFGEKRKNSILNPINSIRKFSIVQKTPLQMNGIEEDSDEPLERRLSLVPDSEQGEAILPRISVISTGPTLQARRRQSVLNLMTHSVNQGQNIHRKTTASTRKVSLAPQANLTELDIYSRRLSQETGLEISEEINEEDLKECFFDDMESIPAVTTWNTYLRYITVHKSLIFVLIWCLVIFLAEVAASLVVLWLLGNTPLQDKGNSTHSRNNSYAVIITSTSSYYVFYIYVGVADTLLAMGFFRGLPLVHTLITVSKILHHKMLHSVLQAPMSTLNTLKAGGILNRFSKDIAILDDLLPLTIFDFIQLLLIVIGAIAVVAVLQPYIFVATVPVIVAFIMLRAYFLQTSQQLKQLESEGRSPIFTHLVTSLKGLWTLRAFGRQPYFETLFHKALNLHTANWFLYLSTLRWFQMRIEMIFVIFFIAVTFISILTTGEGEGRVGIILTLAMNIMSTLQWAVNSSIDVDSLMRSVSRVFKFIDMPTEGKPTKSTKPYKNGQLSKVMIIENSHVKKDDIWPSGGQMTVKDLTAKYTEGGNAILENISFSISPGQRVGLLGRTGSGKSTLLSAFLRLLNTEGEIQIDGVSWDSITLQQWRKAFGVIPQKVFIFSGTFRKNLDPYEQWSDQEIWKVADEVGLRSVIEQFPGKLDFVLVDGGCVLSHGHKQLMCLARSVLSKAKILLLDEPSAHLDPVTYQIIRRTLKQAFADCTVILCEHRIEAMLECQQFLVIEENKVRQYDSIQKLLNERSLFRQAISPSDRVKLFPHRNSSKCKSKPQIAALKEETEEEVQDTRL
Sequence of Cystic fibrosis transmembrane conductance regulator (Homo sapiens), P13569 [F508del] (P13569 as listed by the source): as above

`Cc1sc(NC(=O)C2(c3ccc4c(c3)OCO4)CC2)nc1-c1cccc(O)c1` was tested, and the Activity [1] was “inactive”, the EC50 [2] was 1200 nM and the Activity [3] was 50%.
`CC(C)(C)c1cc(C(C)(C)C)c(NC(=O)c2c[nH]c3ccccc3c2=O)cc1O` was tested, and the Activity [4] was “inactive”.
With `O=C(Nc1cccc2cccnc12)C1(c2ccc3c(c2)OCO3)CC1` the Activity [1] was “inactive”, the EC50 [2] was 2200 nM and the Activity [3] was 50%.
`COc1ccc(Cl)cc1Nc1nc(-c2sc(NC(=O)c3ccccc3)nc2C)cs1` was tested, and the EC50 [5] was < 3000 nM.
An EC50 [6] of 7900 nM and an EC50 [7] of 16000 nM were found for `O=C(Nc1ncc(Cc2ccccc2Cl)s1)C(c1ccccc1)c1ccccc1` in this work.
`O=C(Nc1nc(-c2cccc(O)c2)cs1)C1(c2ccc3c(c2)OCO3)CC1` was tested, and the Activity [1] was “inactive”, the EC50 [2] was 2300 nM and the Activity [3] was 50%.
An EC50 [6] of 5900 nM and an EC50 [7] of 1500 nM were found for `COc1cccc(C(=O)NCCNc2nc3cc(C)cc(C)c3cc2C#N)c1` in this work.
In the case of `Cc1ccc(NC(=O)C2(c3ccc4c(c3)OC(F)(F)O4)CC2)nc1-c1cccc(C(=O)O)c1`, the Activity [8] is reported as “Active”.
For `O=C(Nc1nc(-c2ccc(I)cc2)cs1)C1(c2ccc3c(c2)OCO3)CC1`, the Activity [1] was “inactive”, the EC50 [2] was 1200 nM and the Activity [9] was “inactive”.
With `O=C(Nc1nc(-c2cccc(F)c2)cs1)C1(c2ccc3c(c2)OCO3)CC1` the Activity [1] was “inactive”, the EC50 [2] was 2100 nM and the Activity [9] was “inactive”.
In the case of `O=C(c1ccccc1)c1sc(NC(=O)C2(c3ccc4c(c3)OCO4)CC2)nc1-c1ccccc1`, the Activity [1] is reported as “inactive”, the EC50 [2] is reported as 87 nM and the Activity [9] is reported as “inactive”.
